# Measurements taken from ChEMBL document CHEMBL1124779, “Synthesis and antitumor activity of 1-[[(dialkylamino)alkyl]amino]-4-methyl-5H-pyrido[4,3-b]benzo[e]- and -benzo[g])indoles. A new class of antineoplastic agents” (1990).
# How the values were obtained:
# P388 [1] = assay: In vivo T/C (survival time treated/survival time control x 100) was determined against P388 leukemia cells at 40 mg/Kg; type: functional, Mus musculus
# Outline: (§1)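 B6D2 F1 mice, at least five per group, were inoculated ip on day 0 with 10^6 viable P388 cells (25 mL/kg). Compounds were dissolved in distilled water and given ip (25 mL/kg) daily on days 1–4. Mortality was checked daily, with necropsy of dead animals. T/C×100 was median survival, treated versus control. Survivors beyond 50 days counted as cured and were excluded from the median.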
# P388 [2] = assay: In vitro cytotoxicity was determined against P388 leukemia cells; type: functional; conditions: Mus musculus, read-out: ID50 (the source's name)
# Outline: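 P388 cells in exponential growth, RPMI 1640 with 2 mM glutamine, 10 μM 2-mercaptoethanol and 10% FCS, 5% CO2, 37 °C. Cells at 10^5 cells/mL. Drugs in distilled water added on day 0. Cells counted by Coulter counter after 96 h. ID50 (μg/mL, 50% inhibition of proliferation) estimated by regression of concentration/response data.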
# [3] = Cytotoxicity in the multiple tumor disk diffusion soft agar assay at the dose of 15 ug/disk against solid tumor C38.; type: functional, Mus musculus
# Outline: (§2)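 Soft agar disk diffusion: bottom layer 0.8% noble agar, top layer 0.47% noble agar, both in 1:1 CMRL-Fischer medium with 11% horse serum. Top layer seeded with 5×10^3 L1210 cells or 10^6 solid tumor cells (C38, PO3). Drug applied on a dried 6-mm filter-paper disk. Incubation 7-11 days. Inhibition zone measured by inverted microscope, in units (1 unit = 30 μm).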
# L1210 [4] = assay: Tested for cytotoxicity in the multiple tumor disk diffusion soft agar assay at the dose of 15 ug/disk against leukemia L1210; range is 450-600; type: functional, Mus musculus; outline: as §2
# [5] = Cytotoxicity in the multiple tumor disk diffusion soft agar assay at the dose of 15 ug/disk against solid tumor PO3; type: functional, Mus musculus; outline: as §2
# L1210 [6] = assay: Tested for cytotoxicity in the multiple tumor disk diffusion soft agar assay at the dose of 15 ug/disk against leukemia L1210; type: functional, Mus musculus; outline: as §2
# P388 [7] = assay: In vivo T/C (survival time treated/survival time control x 100) was determined against P388 leukemia cells at 20 mg/Kg; type: functional, Mus musculus; outline: as §1
# L1210 [8] = assay: Cytotoxicity in the multiple tumor disk diffusion soft agar assay at the dose of 15 ug/disk against leukemia L1210; type: functional, Mus musculus; outline: as §2
# P388 [9] = assay: In vivo T/C (survival time treated/survival time control x 100) was determined against P388 leukemia cells at 5.0 mg/Kg; type: functional, Mus musculus; outline: as §1
# P388 [10] = assay: In vivo T/C (survival time treated/survival time control x 100) was determined against P388 leukemia cells at 2.5 mg/Kg; type: functional, Mus musculus; outline: as §1
# [11] = Tested for cytotoxicity in the multiple tumor disk diffusion soft agar assay at the dose of 15 ug/disk against solid tumor C38; range is 650-675; type: functional, Mus musculus; outline: as §2
# L1210 [12] = assay: In vivo T/C (survival time treated/survival time control x 100) was determined against L1210 leukemia cells at 20 mg/Kg; type: functional, Mus musculus
# Outline: (§3)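 B6D2 F1 mice, at least five per group, were inoculated ip on day 0 with 10^5 viable L1210 cells (25 mL/kg). Compounds were dissolved in distilled water and given ip (25 mL/kg) on days 1–4. Deaths were checked daily, with necropsy to separate tumor from toxic death. T/C×100 was median survival of treated over controls. Mice surviving over 50 days counted as cured and were excluded from the median.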
# L1210 [13] = assay: In vivo T/C (survival time treated/survival time control x 100) was determined against L1210 leukemia cells at 10 mg/Kg; type: functional, Mus musculus; outline: as §3
# L1210 [14] = assay: Tested for cytotoxicity in the multiple tumor disk diffusion soft agar assay at the dose of 15 ug/disk against leukemia L1210; range is 450-650; type: functional, Mus musculus; outline: as §2
# P388 [15] = assay: In vivo T/C (survival time treated/survival time control x 100) was determined against P388 leukemia cells at 10 mg/Kg; type: functional, Mus musculus; outline: as §1
structure (smiles),measurement,setting,value
CCN(CC)CCCNc1ncc(C)c2c1c1c3ccccc3ccc1n2C,T/C x100,P388 [1],124
same,IC50,P388 [2],0.1 µg/mL
same,Cytotoxicity,[3],520 U
same,Cytotoxicity,L1210 [4],450 U
CCN(CC)CCCNc1ncc(C)c2c1c1ccc3cc(O)ccc3c1n2C,Cytotoxicity,[5],350 U
same,Cytotoxicity,L1210 [6],400 U
same,IC50,P388 [2],0.1 µg/mL
same,T/C x100,P388 [7],124
same,Cytotoxicity,[3],325 U
same,Cytotoxicity,L1210 [8],300 U
CCN(CC)CCCNc1ncc(C)c2c1c1ccc3c(OC)cccc3c1n2C,T/C x100,P388 [1],124
same,IC50,P388 [2],0.75 µg/mL
same,Cytotoxicity,[3],430 U
same,Cytotoxicity,L1210 [8],450 U
Cc1cnc(NCCCN(C)C)c2c3cc(O)ccc3n(C)c12,T/C x100,P388 [9],128
Cc1c[nH]c(NCCCN(C)C)c2c3cc(O)ccc3nc1-2,T/C x100,P388 [10],130
CCN(CC)CCCNc1ncc(C)c2c1c1c3ccc(O)cc3ccc1n2C,IC50,P388 [2],0.025 µg/mL
same,T/C x100,P388 [7],232
same,Cytotoxicity,[11],650 U
same,Cytotoxicity,L1210 [8],450 U
same,T/C x100,L1210 [12],129
COc1cccc2c1ccc1c2[nH]c2c(C)cnc(NCCCN(C)C)c21,Cytotoxicity,[5],225 U
same,IC50,P388 [2],0.15 µg/mL
same,T/C x100,P388 [7],121
same,Cytotoxicity,L1210 [8],280 U
CCN(CC)CCCNc1ncc(C)c2[nH]c3ccc4cc(O)ccc4c3c12,Cytotoxicity,[5],900 U
same,IC50,P388 [2],0.05 µg/mL
same,Cytotoxicity,[3],625 U
same,T/C x100,L1210 [13],149
same,Cytotoxicity,L1210 [8],475 U
same,Cytotoxicity,L1210 [14],450 U
same,T/C x100,P388 [15],215
